# Experimental data reported in PMC12017310 (Science Advances, 2025).
# Peptide text beside a SMILES is read from it. * marks the point of attachment. Cbz = O=C(OCc1ccccc1)*
# Tests used:
# CDK12 = CDK12 (Homo sapiens, UniProt Q9NYV4); assay: Western blot of CDK12 in PCa cell lines; format: cell-based; settings: 22Rv1, MG132 pre-treatment 2 hours, then BSJ-5-63
# Summary of the method: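 Equal protein amounts separated by SDS-PAGE and transferred to PVDF. Primary antibodies in 5% BSA/TBST overnight at 4°C; secondary antibody 1 h at room temperature. Blots shown are representative of three independent experiments.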
# PCa cells = assay: Colony formation assay; format: cell-based, human; settings: cell viability and colony formation assays
# Summary of the method: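 Seeding was 30,000 cells/well for 22Rv1 (six-well plates), with overnight attachment before treatment. Colonies grown 14 days at 37°C, 5% CO2, with weekly medium change. Stained with 0.1% crystal violet and quantified by image analysis. Three independent experiments.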
# 22Rv1 xenografts = assay: In vivo 22Rv1 xenograft model; design: species or system male SCID mice; settings: BSJ-5-63 25 mg/kg ip; olaparib 50 mg/kg p.o.
# Summary of the method: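 22Rv1 cells (5 × 10^6 in 50 μl plus 50 μl Matrigel) injected subcutaneously into the right flank; n = 5/group, randomised at ~150 mm3. Volume = length × width² × 0.5. Monotherapy: 50 mg/kg ip daily or 1 day on/2 days off for 12 days; vehicle 5% DMSO/15% Solutol HS-15/80% saline. Sequential arms: test compound 25 mg/kg ip and PARP inhibitor 50 mg/kg p.o. Tumours weighed; H&E and cleaved caspase-3 IHC performed.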
# DU145 xenografts = assay: In vivo DU145 xenograft model; design: species or system male SCID mice; settings: BSJ-5-63 25 mg/kg ip; olaparib 50 mg/kg p.o.
# Summary of the method: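 DU145 xenografts were set up subcutaneously with Matrigel in the right flank. At ~150 mm3, mice were randomised into four groups (n = 5): vehicle p.o., PARP inhibitor 50 mg/kg p.o., test compound 25 mg/kg ip, or sequential combination. Dosing volume 0.1 ml/10 g. Body weight recorded daily. Study ended after 3–4 weeks or at 2 cm tumour length.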
# BID-PC4 PDX = assay: In vivo BID-PC4 PDX model; design: species or system male SCID mice; settings: BSJ-5-63 25 mg/kg ip; olaparib 50 mg/kg p.o.
# Summary of the method: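 Tumour bits in 50 μl PBS plus 50 μl Matrigel implanted subcutaneously (right flank) into intact male SCID mice. At ~150 mm3, randomised into four groups (n = 5): vehicle (5% DMSO/15% Solutol HS-15/80% saline) p.o., PARP inhibitor 50 mg/kg p.o., test compound 25 mg/kg ip, or sequential combination. Body weight recorded daily. Run for 3 weeks or until 2 cm tumour length; tumours excised and weighed.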
# [1] = system: CDK12-KO 22Rv1 xenografts; assay: In vivo CDK12-KO 22Rv1 xenograft model; design: species or system male SCID mice; settings: olaparib 50 mg/kg, p.o., daily
# Summary of the method: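 CDK12-KO (two sgRNAs) and AAVS1-control 22Rv1 cells made by lentiviral spin infection of Cas9-expressing cells (blasticidin 20 μg/ml). Implanted subcutaneously (5 × 10^6 with Matrigel). At ~150 mm3, each line randomised to vehicle p.o. or PARP inhibitor 50 mg/kg p.o. daily for 3 weeks (or until 2 cm tumour length). Tumours excised and weighed.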
# [2] = In vitro mouse liver microsomal stability assay; format: in vitro ADME; settings: liver microsomes
# Summary of the method: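 Mouse liver microsomes (0.5 mg/ml) incubated with 1 μM test compound at 37°C with NADPH cofactor (1 mM).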
# Chain of CDK12 (Q9NYV4 whole entry): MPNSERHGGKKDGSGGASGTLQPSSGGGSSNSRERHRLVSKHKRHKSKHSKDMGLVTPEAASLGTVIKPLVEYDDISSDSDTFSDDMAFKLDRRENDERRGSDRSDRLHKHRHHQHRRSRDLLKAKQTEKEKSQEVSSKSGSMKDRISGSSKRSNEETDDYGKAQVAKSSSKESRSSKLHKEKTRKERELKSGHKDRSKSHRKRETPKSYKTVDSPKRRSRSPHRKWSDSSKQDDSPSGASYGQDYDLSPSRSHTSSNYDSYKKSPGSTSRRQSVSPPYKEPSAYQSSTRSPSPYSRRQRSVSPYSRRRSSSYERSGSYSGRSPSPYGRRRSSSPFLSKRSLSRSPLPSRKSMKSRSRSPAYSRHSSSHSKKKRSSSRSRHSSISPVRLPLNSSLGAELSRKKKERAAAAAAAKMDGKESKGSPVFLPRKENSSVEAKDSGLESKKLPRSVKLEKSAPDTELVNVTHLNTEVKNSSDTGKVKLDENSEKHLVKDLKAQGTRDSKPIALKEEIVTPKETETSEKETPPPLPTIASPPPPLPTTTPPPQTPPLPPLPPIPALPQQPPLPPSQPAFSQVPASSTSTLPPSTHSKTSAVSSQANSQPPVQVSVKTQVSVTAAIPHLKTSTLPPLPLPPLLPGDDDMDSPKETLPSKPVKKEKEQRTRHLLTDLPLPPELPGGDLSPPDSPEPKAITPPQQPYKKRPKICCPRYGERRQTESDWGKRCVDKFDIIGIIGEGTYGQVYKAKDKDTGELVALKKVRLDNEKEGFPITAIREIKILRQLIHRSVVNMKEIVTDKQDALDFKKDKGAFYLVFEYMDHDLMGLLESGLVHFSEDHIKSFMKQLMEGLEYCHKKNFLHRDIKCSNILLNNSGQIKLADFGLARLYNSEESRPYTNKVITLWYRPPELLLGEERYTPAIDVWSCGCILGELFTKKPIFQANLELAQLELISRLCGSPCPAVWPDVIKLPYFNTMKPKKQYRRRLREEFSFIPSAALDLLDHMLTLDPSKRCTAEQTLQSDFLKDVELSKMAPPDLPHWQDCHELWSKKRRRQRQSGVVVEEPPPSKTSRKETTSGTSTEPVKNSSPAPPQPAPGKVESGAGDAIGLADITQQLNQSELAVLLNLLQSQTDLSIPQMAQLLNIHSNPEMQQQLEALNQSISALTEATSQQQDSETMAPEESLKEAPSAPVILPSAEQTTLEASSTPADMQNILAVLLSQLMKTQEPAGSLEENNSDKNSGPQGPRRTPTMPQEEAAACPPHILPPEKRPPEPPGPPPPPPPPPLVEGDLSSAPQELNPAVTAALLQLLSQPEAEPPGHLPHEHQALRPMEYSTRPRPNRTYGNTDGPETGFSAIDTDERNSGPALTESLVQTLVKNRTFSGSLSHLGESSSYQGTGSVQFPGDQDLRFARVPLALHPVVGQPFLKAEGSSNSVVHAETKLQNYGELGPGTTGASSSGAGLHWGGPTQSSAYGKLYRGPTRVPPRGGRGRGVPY
# Chain of CDK12 (O75909 whole entry partner): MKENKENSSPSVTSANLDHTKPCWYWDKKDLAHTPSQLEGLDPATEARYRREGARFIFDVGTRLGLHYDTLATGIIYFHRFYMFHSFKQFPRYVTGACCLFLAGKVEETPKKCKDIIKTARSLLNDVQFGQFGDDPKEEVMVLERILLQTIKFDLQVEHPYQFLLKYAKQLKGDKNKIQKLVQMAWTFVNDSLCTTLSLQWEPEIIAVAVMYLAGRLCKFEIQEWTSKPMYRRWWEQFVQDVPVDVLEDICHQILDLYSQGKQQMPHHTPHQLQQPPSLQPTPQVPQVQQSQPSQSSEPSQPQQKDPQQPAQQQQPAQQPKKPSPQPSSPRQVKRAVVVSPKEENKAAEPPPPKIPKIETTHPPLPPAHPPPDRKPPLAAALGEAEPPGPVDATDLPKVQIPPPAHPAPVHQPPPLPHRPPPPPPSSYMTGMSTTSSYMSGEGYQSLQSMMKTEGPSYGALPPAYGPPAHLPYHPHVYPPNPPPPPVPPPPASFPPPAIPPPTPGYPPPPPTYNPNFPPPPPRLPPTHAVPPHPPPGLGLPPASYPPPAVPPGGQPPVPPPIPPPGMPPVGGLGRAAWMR
smiles,measurement,setting,value
CC(C)C[C@@H](C=O)NC(=O)[C@H](CC(C)C)NC(=O)[C@H](CC(C)C)NC(=O)OCc1ccccc1 [MG132] (Cbz-Leu-Leu-Leu-aldehyde),BSJ-5-63–induced degradation of CDK12/7/9 after pretreatment with the proteasome inhibitor,CDK12,rescued
O=C(c1cc(Cc2n[nH]c(=O)c3ccccc23)ccc1F)N1CCN(C(=O)C2CC2)CC1 [Olaparib],sensitivity of CDK12-KO 22Rv1 cells compared with AAVS1 control,PCa cells,significantly enhanced sensitivity
same,"22Rv1 tumor growth, monotherapy",22Rv1 xenografts,partial inhibition
same,"number of apoptotic cells in 22Rv1 tumors, monotherapy",22Rv1 xenografts,notably increased
same,"DU145 tumor growth, monotherapy",DU145 xenografts,only partial inhibition of tumor growth
same,"BID-PC4 PDX tumor growth, monotherapy",BID-PC4 PDX,insensitive
same,tumor growth of CDK12-KO 22Rv1 xenografts,[1]; 3 weeks,marked sensitivity
same,tumor weight of CDK12-KO 22Rv1 xenografts,[1]; day 21,reduction in tumor weight
CCN(CC)CCNC(=O)c1c(C)[nH]c(/C=C2\C(=O)Nc3ccc(F)cc32)c1C [Sunitinib],half-life at 1 μM,[2],10 min
same,microsomal CLint at 1 μM,[2],69 µL/min/mg
